# Like-named read-outs stand apart in the source and are kept apart here.
# What was measured:
# Safety and tolerability = assay type: in vivo, human (healthy adult participants)
# Method in brief: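 Healthy adults received single 100-mg oral doses of 4×25-mg tablets, either fasted, after a high-fat meal, or after five evening doses of rabeprazole 20 mg. Safety was monitored by physical examination, laboratory tests, ECG, concomitant medication review, and AE frequency and severity. The safety population comprised all participants receiving ≥1 dose of study medication.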
# [1] = assay type: in vivo, human (healthy adult participants); conditions: for AUC(0-inf) / AUC(0-t) / Cmax / half-life / Tmax: human, plasma, po; for Tmax: median (range)
# [2] = both acetate and freebase forms, cited from earlier work
# [3] = cited from earlier work
# [4] = Treatment A: 100-mg tablets, fasted, n = 24
# [5] = Treatment B: 100-mg tablets + high-fat meal, n = 23
# [6] = Treatment C: 100-mg tablets + rabeprazole 20 mg, n = 23
# [7] = Treatment D: 100-mg oral solution, n = 24
# [8] = 100-mg oral solution (test) versus 100-mg tablets (reference)
# [9] = 100-mg tablets + high-fat meal (test) versus 100-mg tablets (reference)
# [10] = 100-mg tablets + rabeprazole 20-mg (test) versus 100-mg tablets (reference)
compound,measurement,setting,value
"C[C@H]1Oc2cc(cnc2N)-c2c(nn(C)c2C#N)CN(C)C(=O)c2ccc(F)cc21 [Lorlatinib, (10R)‐7‐amino‐12‐fluoro‐2,10,16‐trimethyl‐15‐oxo‐10,15,16,17‐tetrahydro‐2H‐8,4‐(metheno)pyrazolo[4,3‐h][2,5,11]‐benzoxadiazacyclotetradecine‐3‐carbonitrile]",Participants with any serious treatment-related AE,Safety and tolerability; [4],0 n (%)
same,Participants with any treatment-emergent AE,Safety and tolerability; [4],19 (79) n (%)
same,Participants with any treatment-related AE,Safety and tolerability; [4],19 (79) n (%)
same,Treatment-related AE: Acne,Safety and tolerability; [4],4 (17) n (%)
same,Treatment-related AE: Diarrhea,Safety and tolerability; [4],3 (13) n (%)
same,Treatment-related AE: First-degree AV block,Safety and tolerability; [4],5 (21) n (%)
same,Treatment-related AE: Headache,Safety and tolerability; [4],7 (29) n (%)
same,Participants with any serious treatment-related AE,Safety and tolerability; [5],0 n (%)
same,Participants with any treatment-emergent AE,Safety and tolerability; [5],15 (65) n (%)
same,Participants with any treatment-related AE,Safety and tolerability; [5],15 (65) n (%)
same,Treatment-related AE: Acne,Safety and tolerability; [5],2 (9) n (%)
same,Treatment-related AE: Diarrhea,Safety and tolerability; [5],1 (4) n (%)
same,Treatment-related AE: First-degree AV block,Safety and tolerability; [5],2 (9) n (%)
same,Treatment-related AE: Headache,Safety and tolerability; [5],4 (17) n (%)
same,Participants with any serious treatment-related AE,Safety and tolerability; [6],0 n (%)
same,Participants with any treatment-emergent AE,Safety and tolerability; [6],19 (83) n (%)
same,Participants with any treatment-related AE,Safety and tolerability; [6],19 (83) n (%)
same,Treatment-related AE: Acne,Safety and tolerability; [6],2 (9) n (%)
same,Treatment-related AE: Diarrhea,Safety and tolerability; [6],2 (9) n (%)
same,Treatment-related AE: First-degree AV block,Safety and tolerability; [6],4 (17) n (%)
same,Treatment-related AE: Headache,Safety and tolerability; [6],7 (30) n (%)
same,Participants with any serious treatment-related AE,Safety and tolerability; [7],0 n (%)
same,Participants with any treatment-emergent AE,Safety and tolerability; [7],16 (67) n (%)
same,Participants with any treatment-related AE,Safety and tolerability; [7],16 (67) n (%)
same,Treatment-related AE: Acne,Safety and tolerability; [7],4 (17) n (%)
same,Treatment-related AE: Diarrhea,Safety and tolerability; [7],2 (8) n (%)
same,Treatment-related AE: First-degree AV block,Safety and tolerability; [7],3 (13) n (%)
same,Treatment-related AE: Headache,Safety and tolerability; [7],6 (25) n (%)
same,Deaths during the study,Safety and tolerability; all treatment periods,no deaths
same,Participants with serious or severe treatment-related AEs,Safety and tolerability; all treatment periods,No participants
same,AEs mild in severity (of all AEs),"Safety and tolerability; all treatment periods, remainder moderate",119 of 135
same,"Ratio (Test/Reference) of Adjusted Means, AUCinf",[1]; [8],107.9%
same,"Ratio (Test/Reference) of Adjusted Means, AUClast",[1]; [8],107.8%
same,"Ratio (Test/Reference) of Adjusted Means, Cmax",[1]; [8],129.7%
same,"Ratio (Test/Reference) of Adjusted Means, AUCinf",[1]; [9],104.7%
same,"Ratio (Test/Reference) of Adjusted Means, AUClast",[1]; [9],104.6%
same,"Ratio (Test/Reference) of Adjusted Means, Cmax",[1]; [9],90.9%
same,"Ratio (Test/Reference) of Adjusted Means, AUCinf",[1]; [10],100.9%
same,"Ratio (Test/Reference) of Adjusted Means, AUClast",[1]; [10],99.7%
same,"Ratio (Test/Reference) of Adjusted Means, Cmax",[1]; [10],70.7%
same,Adjusted geometric mean Cmax,"[1]; 100-mg tablets, fasted (reference), mixed-effects model",533.1 ng/mL
same,Arithmetic mean CL/F,"[1]; Treatment A: single oral 100-mg dose, tablets, fasted, n = 24, mean ± SD",11.8 ± 2.5 L/h
same,Geometric mean CL/F,"[1]; Treatment A: single oral 100-mg dose, tablets, fasted, n = 24, value (geometric %CV)",11.5 (24) L/h
same,Arithmetic mean CL/F,"[1]; Treatment B: single oral 100-mg dose, tablets + high-fat meal, n = 23, mean ± SD",11.7 ± 2.8 L/h
same,Geometric mean CL/F,"[1]; Treatment B: single oral 100-mg dose, tablets + high-fat meal, n = 23, value (geometric %CV)",11.4 (24) L/h
same,Arithmetic mean CL/F,"[1]; Treatment C: single oral 100-mg dose, tablets + rabeprazole 20 mg, fasted, n = 23, mean ± SD",11.9 ± 2.5 L/h
same,Geometric mean CL/F,"[1]; Treatment C: single oral 100-mg dose, tablets + rabeprazole 20 mg, fasted, n = 23, value (geometric %CV)",11.6 (24) L/h
same,Arithmetic mean CL/F,"[1]; Treatment D: single oral 100-mg dose, oral solution, fasted, n = 24, mean ± SD",11.0 ± 2.4 L/h
same,Geometric mean CL/F,"[1]; Treatment D: single oral 100-mg dose, oral solution, fasted, n = 24, value (geometric %CV)",10.7 (24) L/h
same,AUC(0-inf),"[1]; 100 mg, Arithmetic mean AUCinf, Treatment A: single oral 100-mg dose, tablets, fasted, n = 24, mean ± SD",8960 ± 2380 ng·h/mL
same,AUC(0-inf),"[1]; 100 mg, Arithmetic mean AUCinf, Treatment B: single oral 100-mg dose, tablets + high-fat meal, n = 23, mean ± SD",9030 ± 2280 ng·h/mL
same,AUC(0-inf),"[1]; 100 mg, Arithmetic mean AUCinf, Treatment D: single oral 100-mg dose, oral solution, fasted, n = 24, mean ± SD",9620 ± 2440 ng·h/mL
same,AUC(0-t),"[1]; 100 mg, Arithmetic mean AUClast, Treatment A: single oral 100-mg dose, tablets, fasted, n = 24, mean ± SD",8380 ± 1990 ng·h/mL
same,AUC(0-t),"[1]; 100 mg, Arithmetic mean AUClast, Treatment B: single oral 100-mg dose, tablets + high-fat meal, n = 23, mean ± SD",8460 ± 1940 ng·h/mL
same,AUC(0-t),"[1]; 100 mg, Arithmetic mean AUClast, Treatment D: single oral 100-mg dose, oral solution, fasted, n = 24, mean ± SD",8990 ± 2040 ng·h/mL
same,Cmax,"[1]; 100 mg, Arithmetic mean Cmax, Treatment A: single oral 100-mg dose, tablets, fasted, n = 24, mean ± SD",559 ± 115 ng/mL
same,Cmax,"[1]; 100 mg, Arithmetic mean Cmax, Treatment D: single oral 100-mg dose, oral solution, fasted, n = 24, mean ± SD",722 ± 185 ng/mL
same,half-life,"[1]; 100 mg, Arithmetic mean t1/2, Treatment A: single oral 100-mg dose, tablets, fasted, n = 24, mean ± SD",24.2 ± 5.2 h
same,half-life,"[1]; 100 mg, Arithmetic mean t1/2, Treatment B: single oral 100-mg dose, tablets + high-fat meal, n = 23, mean ± SD",23.7 ± 6 h
same,half-life,"[1]; 100 mg, Arithmetic mean t1/2, Treatment D: single oral 100-mg dose, oral solution, fasted, n = 24, mean ± SD",24.1 ± 5.4 h
same,AUC(0-inf),"[1]; 100 mg, Geometric mean AUCinf, Treatment A: single oral 100-mg dose, tablets, fasted, n = 24, value (geometric %CV)",8710 ng·h/mL
same,AUC(0-inf),"[1]; 100 mg, Geometric mean AUCinf, Treatment B: single oral 100-mg dose, tablets + high-fat meal, n = 23, value (geometric %CV)",8780 ng·h/mL
same,AUC(0-inf),"[1]; 100 mg, Geometric mean AUCinf, Treatment D: single oral 100-mg dose, oral solution, fasted, n = 24, value (geometric %CV)",9360 ng·h/mL
same,AUC(0-t),"[1]; 100 mg, Geometric mean AUClast, Treatment B: single oral 100-mg dose, tablets + high-fat meal, n = 23, value (geometric %CV)",8260 ng·h/mL
same,AUC(0-t),"[1]; 100 mg, Geometric mean AUClast, Treatment D: single oral 100-mg dose, oral solution, fasted, n = 24, value (geometric %CV)",8790 ng·h/mL
same,Cmax,"[1]; 100 mg, Geometric mean Cmax, Treatment A: single oral 100-mg dose, tablets, fasted, n = 24, value (geometric %CV)",548 ng/mL
same,Cmax,"[1]; 100 mg, Geometric mean Cmax, Treatment B: single oral 100-mg dose, tablets + high-fat meal, n = 23, value (geometric %CV)",489 ng/mL
same,Cmax,"[1]; 100 mg, Geometric mean Cmax, Treatment D: single oral 100-mg dose, oral solution, fasted, n = 24, value (geometric %CV)",705 ng/mL
same,Tmax,"[1]; 100 mg, Treatment B: single oral 100-mg dose, tablets + high-fat meal, n = 23",2 h
same,Tmax,"[1]; 100 mg, Treatment D: single oral 100-mg dose, oral solution, fasted, n = 24",1 h
same,AUC(0-inf),"[1]; Arithmetic mean AUCinf, Treatment C: single oral 100-mg dose, tablets + rabeprazole 20 mg, fasted, n = 23, mean ± SD",8880 ± 2430 ng·h/mL
same,AUC(0-t),"[1]; Arithmetic mean AUClast, Treatment C: single oral 100-mg dose, tablets + rabeprazole 20 mg, fasted, n = 23, mean ± SD",8190 ± 1930 ng·h/mL
same,Cmax,"[1]; Arithmetic mean Cmax, Treatment C: single oral 100-mg dose, tablets + rabeprazole 20 mg, fasted, n = 23, mean ± SD",398 ± 114 ng/mL
same,AUC(0-inf),"[1]; Geometric mean AUCinf, Treatment C: single oral 100-mg dose, tablets + rabeprazole 20 mg, fasted, n = 23, value (geometric %CV)",8630 ng·h/mL
same,AUC(0-t),"[1]; Geometric mean AUClast, Treatment C: single oral 100-mg dose, tablets + rabeprazole 20 mg, fasted, n = 23, value (geometric %CV)",8010 ng·h/mL
same,Cmax,"[1]; Geometric mean Cmax, Treatment C: single oral 100-mg dose, tablets + rabeprazole 20 mg, fasted, n = 23, value (geometric %CV)",383 ng/mL
same,Tmax,"[1]; Treatment C: single oral 100-mg dose, tablets + rabeprazole 20 mg, fasted, n = 23",2 h
same,Higher Cmax with the oral solution than with the tablet formulation,"[1]; single 100-mg oral dose, fasted",~30%
same,Aqueous solubility,[2]; pH 7.7,100 µg/mL
same,Aqueous solubility,[2]; pH <2,> 10000 µg/mL
same,Geometric mean maximum plasma concentration (Cmax),[3]; 100 mg/100 μCi [14C]lorlatinib,about 600 ng/mL
same,Renal clearance,[3]; 100 mg/100 μCi [14C]lorlatinib,1.6 mL/min
same,Urinary excretion of unchanged lorlatinib,[3]; 100 mg/100 μCi [14C]lorlatinib,~0.7%
same,Mean terminal plasma elimination half-life (t1/2),[3]; human ADME studies,about 20 hours

# From article PMC9292600 (Clinical Pharmacology in Drug Development, 2021)
